Runt-CBFb FRET – inhibitors of RUNX1 Runt–CBFb binding, primary screen, biochemical, FRET, Cerulean-Runt, Venus-CBFb, uHTS. Runt-related transcription factor 1 (Homo sapiens) + Core-binding factor subunit beta …. Cerulean-Runt/Venus-CBFb FRET ratio 530/480, 1 h. inhibition, % at 20 µM. hit rate 0.46% among 220,000. AID 1496, 2009;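 active = inhibition over about 50% at 20 µM in the single-dose screen, limit read from the data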
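test system = Cerulean-Runt domain fusion protein, energy donor | probe or stimulus = Venus-CBFb binding partner, 100 nM | incubation = two 1 h room-temperature incubations shielded from light | detection = fluorescence energy transfer, 422 nm excitation, 530/480 nm emission | measure = loss of energy transfer signal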
Runt-SMMHC FRET – inhibitors of RUNX1 Runt–CBFb-SMMHC binding, primary screen, biochemical, FRET, Cerulean-Runt, Venus-CBFb-SMMHC, uHTS. Cerulean-Runt/Venus-CBFb-SMMHC FRET ratio 530/480, 1 h. inhibition, % at 20 µM. hit rate 0.74% among 220,000;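 active = mean inhibition across duplicate retests at 20 µM reaching about 50%, limit read from the data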;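 note: inhibitors lower the FRET ratio by blocking Runt binding to CBFb-SMMHC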
Rce1 inhib – yeast Rce1p protease inhibitors, primary screen, biochemical, fluorescence, cell-free homogeneous | yeast membranes, quenched prenylated peptide cleavage fluorescence | CAAX prenyl protease 2 (Saccharomyces cerevisiae (strain ATCC 204508 / S288c)), Q03530 | calls only | AID 2563, 2010 | hit rate 0.27% among 290,000;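 active = fall in fluorescence gain of 50% or more versus controls, with final raw signal at or below 3038400; inconclusive = same 50% fall but final raw signal above 3038400; inactive = fall in fluorescence gain under 50%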
Target sequence (Q03530 whole entry, looked up): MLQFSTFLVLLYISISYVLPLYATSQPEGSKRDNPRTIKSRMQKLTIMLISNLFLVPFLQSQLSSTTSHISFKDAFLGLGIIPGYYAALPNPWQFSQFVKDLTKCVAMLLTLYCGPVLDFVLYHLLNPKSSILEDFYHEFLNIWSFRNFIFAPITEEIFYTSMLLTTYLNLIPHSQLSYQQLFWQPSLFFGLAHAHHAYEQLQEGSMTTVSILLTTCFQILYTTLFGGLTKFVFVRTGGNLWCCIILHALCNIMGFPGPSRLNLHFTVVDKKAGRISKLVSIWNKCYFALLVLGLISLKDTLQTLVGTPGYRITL
Platelet DG rel – inhibitors of platelet dense granule secretion, primary screen, cell-based, MLPCN, human platelets. hit rate 0.22% among 300,000. inhibition, %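 (compounds screened at 7.5 µM in platelet-rich plasma)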. human platelet-rich plasma, SFLLRN dense granule ATP release, luminescence;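 active = mean replicate score, as percent of positive control, at or above 50; inconclusive = mean below 50 but at least one replicate at or above 50; inactive = mean and every replicate below 50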
RanGTP-Impb inh – inhibitors of RanGTP-importin-beta interaction, primary screen, biochemical, FRET, CFP-Ran, YFP-importin-beta, homogeneous; Ran GTPase (GTP-bound) - importin-beta complex; inhibition, % (no concentration beside the values); hit rate 1.1% among 300,000; cell-free CFP-Ran/YFP-importin-beta FRET ratio; AID 2216, 2009;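 active = more than half of the replicate wells show a fall in the fluorescence ratio signal beyond about 16%, limit read from the data, passing the limit was not always enough; inconclusive = exactly half of the replicate wells pass the set limit; inactive = fewer than half of replicates pass the limit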
A number is an active result; 0 = inactive; ? = inconclusive; - = not tested or not shown; + = active, no number. Rows were chosen to be rich in hits. Some 1.8% of all compounds tested hit in one or more screens of this group.

SMILES | Runt-CBFb FRET | Runt-SMMHC FRET | Rce1 inhib | Platelet DG rel | RanGTP-Impb inh
O=c1[nH]c(C(Cl)Cl)nc2sc3c(c12)CCN(Cc1ccccc1)C3 | 54 | - | 0 | 0 | 37
O=C(O)c1ccc(-c2ccc(/C=C3\NC(=O)N(Cc4ccc(Cl)cc4)C3=O)o2)cc1Cl | 0 | 0 | 0 | 0 | 58
CCN(C(=O)C(=O)c1c[nH]c2ccccc12)c1ccccc1 | - | - | 0 | 0 | 0
COc1cccc(NC2=CC(=O)CC(C)(C)C2)c1 | 0 | 0 | 0 | 0 | 0
NS(=O)(=O)c1cccc(NC(=O)CCCNC(=O)c2ccc(Cl)cc2)c1 | - | - | 0 | 0 | 0
COc1ccc(NC(=O)c2ccco2)c2ccccc12 | - | - | 0 | 0 | 0
Cc1ccc(-n2ncc3c2CCCC3NC(=O)CCn2ccnc2C)cc1C (stereo not given) | - | - | 0 | 0 | 0
C(=C\c1ccc2ccccc2n1)/c1ccccc1 | 0 | 0 | 0 | 0 | 0
O=C(O)c1cc(-c2ccc(N3CCOCC3)cc2)nn1-c1ccc(F)cc1F | 0 | 0 | + | 0 | 0
N=c1c(S(=O)(=O)c2ccccc2)cc2c(=O)n3ccccc3nc2n1CCCN1CCOCC1 | - | - | 0 | 0 | 155
CCOC(=O)CSc1nc(N2CCOCC2)c2c(c1C#N)CC(C)(C)N(C)C2 | 60 | 84 | 0 | 0 | 19
COC(=O)c1c(NC(=O)C2CCCCC2)sc2c1CCN(C(C)C)C2 | - | - | 0 | 0 | 56.7
Oc1ccc(/C=N/Nc2cc(N3CCCC3)nc(N3CCCC3)n2)cc1 | 0 | 0 | 0 | 0 | 86
COc1cc(Cl)c(C)cc1NC(=O)CSc1ccc(NC(C)=O)cc1 | 0 | 0 | 0 | 0 | 0
O=C(NC1CCCC1)c1cc(S(=O)(=O)N2CCCC2)ccc1Cl | - | - | 0 | 0 | 0
CC1(C)CC(=O)C=C(Nc2cccc(F)c2)C1 | - | - | 0 | 0 | 28
CC(=O)Oc1c(/C=C(\C#N)C(N)=O)[nH]c2ccccc12 | 0 | 0 | 0 | 0 | 16
Oc1ccc(-c2csc(-c3ccccc3)n2)cc1O | 0 | 52 | 0 | 0 | 0
CN(C(=O)COC(=O)c1cc([N+](=O)[O-])ccc1Sc1ccccc1)C1CCS(=O)(=O)C1 (stereo not given) | 0 | 0 | + | 0 | 0
CCOC(=O)c1c(NC(=O)C(F)(OC)C(F)(F)F)sc2c1CCN(C)C2 (stereo not given) | 84 | 62 | 0 | 0 | 76
O=C(O)c1ccc(N/N=C/c2ccncc2)cc1 | - | - | 0 | 0 | 0
Cc1ccc(-c2nc(SCC(=O)N(C)C3CCS(=O)(=O)C3)[nH]c2-c2ccc(C)cc2)cc1 (stereo not given) | 0 | 0 | + | 0 | 0
CCN1CCc2c(sc(NC(=O)c3ccc(S(=O)(=O)N4CCOCC4)cc3)c2C(=O)OC)C1 | 0 | 0 | 0 | 0 | 0
COc1ccc(S(=O)(=O)NCCc2cn3nc(C)c(C)nc3n2)cc1 | - | - | 0 | 0 | ?
CC(C)c1ccc(N(CC(=O)NCCSCc2ccco2)S(C)(=O)=O)cc1 | 0 | 0 | 0 | 0 | 0
SMILES | Runt-CBFb FRET | Runt-SMMHC FRET | Rce1 inhib | Platelet DG rel | RanGTP-Impb inh
COCCn1c(N)c(C(=O)OCc2ccccc2)c2nc3ccccc3nc21 | 0 | 65 | 0 | 0 | 18
Cc1cc2c(c(=O)n1Cc1cccnc1)C(c1cccs1)C(C#N)=C(N)O2 (stereo not given) | 0 | 0 | 0 | 0 | 0
COc1ccc(C)cc1NC(=O)CCC(=O)Nc1ccc2nc(N3CCN(C)CC3)cc(C)c2c1 | 0 | 0 | + | 0 | 0
COCCNC(=O)c1c(N)n(CCC2=CCCCC2)c2nc3ccccc3nc12 | 0 | 58 | 0 | 0 | 68
Cc1ccc(C)c(N=Cc2cc3c(cc2[N+](=O)[O-])OCO3)c1 | 0 | 0 | 0 | 0 | 0
COc1cc(OC)cc(C(=O)Oc2c(CN3CCOCC3)cc(Cl)c3cccnc23)c1 | 0 | 0 | - | 0 | ?
Cc1cccc(N2CCN(C(=O)NCc3ccc(Cl)cc3)CC2)c1 | 0 | 0 | 0 | 0 | 0
CC(Cc1cccs1)NC(=O)Nc1ccc([N+](=O)[O-])cc1 (stereo not given) | 0 | 0 | + | 0 | ?
CCN1CCc2c(sc(NC(=O)Nc3ccc(Cl)c(Cl)c3)c2C(N)=O)C1 | 0 | 77 | - | - | -
